Assay [1] concerns the target T1, Voltage-dependent L-type calcium channel subunit alpha-1D (Rattus norvegicus, UniProt P27732). In words: Inhibitory concentration for L-type [Ca2+] channels was measured through displacement of [3H]nitrendipine on rat cortex homogenates. The format is tissue-based.
Assay [2] addresses T1, Voltage-dependent L-type calcium channel subunit alpha-1D. In words: Binding affinity for L-type [Ca2+] channels was measured through displacement of [3H]nitrendipine on rat cortex homogenates. The format is tissue-based.
Assay [3] is filed under the species Rattus norvegicus. In words: […]. The format is functional. In short, it runs like this: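 Nitrite formation measured as an index of NO release. Compound incubated in pH 7.4 buffer with a 50-fold molar excess of L-cysteine at 37 °C. After 1 h, nitrite was detected by the Griess reaction. Values are expressed as % NO₂⁻ (mol/mol).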
The species entered for assay [4] is Rattus norvegicus. The assay is described as follows: Vasodilator activity was measured on rat aorta.
The species entered for assay [5] is Rattus norvegicus. In words: Vasodilator activity was measured on rat aorta in the presence of methylene blue (MB).

Structures are written as SMILES.

T1 sequence (P27732 whole entry): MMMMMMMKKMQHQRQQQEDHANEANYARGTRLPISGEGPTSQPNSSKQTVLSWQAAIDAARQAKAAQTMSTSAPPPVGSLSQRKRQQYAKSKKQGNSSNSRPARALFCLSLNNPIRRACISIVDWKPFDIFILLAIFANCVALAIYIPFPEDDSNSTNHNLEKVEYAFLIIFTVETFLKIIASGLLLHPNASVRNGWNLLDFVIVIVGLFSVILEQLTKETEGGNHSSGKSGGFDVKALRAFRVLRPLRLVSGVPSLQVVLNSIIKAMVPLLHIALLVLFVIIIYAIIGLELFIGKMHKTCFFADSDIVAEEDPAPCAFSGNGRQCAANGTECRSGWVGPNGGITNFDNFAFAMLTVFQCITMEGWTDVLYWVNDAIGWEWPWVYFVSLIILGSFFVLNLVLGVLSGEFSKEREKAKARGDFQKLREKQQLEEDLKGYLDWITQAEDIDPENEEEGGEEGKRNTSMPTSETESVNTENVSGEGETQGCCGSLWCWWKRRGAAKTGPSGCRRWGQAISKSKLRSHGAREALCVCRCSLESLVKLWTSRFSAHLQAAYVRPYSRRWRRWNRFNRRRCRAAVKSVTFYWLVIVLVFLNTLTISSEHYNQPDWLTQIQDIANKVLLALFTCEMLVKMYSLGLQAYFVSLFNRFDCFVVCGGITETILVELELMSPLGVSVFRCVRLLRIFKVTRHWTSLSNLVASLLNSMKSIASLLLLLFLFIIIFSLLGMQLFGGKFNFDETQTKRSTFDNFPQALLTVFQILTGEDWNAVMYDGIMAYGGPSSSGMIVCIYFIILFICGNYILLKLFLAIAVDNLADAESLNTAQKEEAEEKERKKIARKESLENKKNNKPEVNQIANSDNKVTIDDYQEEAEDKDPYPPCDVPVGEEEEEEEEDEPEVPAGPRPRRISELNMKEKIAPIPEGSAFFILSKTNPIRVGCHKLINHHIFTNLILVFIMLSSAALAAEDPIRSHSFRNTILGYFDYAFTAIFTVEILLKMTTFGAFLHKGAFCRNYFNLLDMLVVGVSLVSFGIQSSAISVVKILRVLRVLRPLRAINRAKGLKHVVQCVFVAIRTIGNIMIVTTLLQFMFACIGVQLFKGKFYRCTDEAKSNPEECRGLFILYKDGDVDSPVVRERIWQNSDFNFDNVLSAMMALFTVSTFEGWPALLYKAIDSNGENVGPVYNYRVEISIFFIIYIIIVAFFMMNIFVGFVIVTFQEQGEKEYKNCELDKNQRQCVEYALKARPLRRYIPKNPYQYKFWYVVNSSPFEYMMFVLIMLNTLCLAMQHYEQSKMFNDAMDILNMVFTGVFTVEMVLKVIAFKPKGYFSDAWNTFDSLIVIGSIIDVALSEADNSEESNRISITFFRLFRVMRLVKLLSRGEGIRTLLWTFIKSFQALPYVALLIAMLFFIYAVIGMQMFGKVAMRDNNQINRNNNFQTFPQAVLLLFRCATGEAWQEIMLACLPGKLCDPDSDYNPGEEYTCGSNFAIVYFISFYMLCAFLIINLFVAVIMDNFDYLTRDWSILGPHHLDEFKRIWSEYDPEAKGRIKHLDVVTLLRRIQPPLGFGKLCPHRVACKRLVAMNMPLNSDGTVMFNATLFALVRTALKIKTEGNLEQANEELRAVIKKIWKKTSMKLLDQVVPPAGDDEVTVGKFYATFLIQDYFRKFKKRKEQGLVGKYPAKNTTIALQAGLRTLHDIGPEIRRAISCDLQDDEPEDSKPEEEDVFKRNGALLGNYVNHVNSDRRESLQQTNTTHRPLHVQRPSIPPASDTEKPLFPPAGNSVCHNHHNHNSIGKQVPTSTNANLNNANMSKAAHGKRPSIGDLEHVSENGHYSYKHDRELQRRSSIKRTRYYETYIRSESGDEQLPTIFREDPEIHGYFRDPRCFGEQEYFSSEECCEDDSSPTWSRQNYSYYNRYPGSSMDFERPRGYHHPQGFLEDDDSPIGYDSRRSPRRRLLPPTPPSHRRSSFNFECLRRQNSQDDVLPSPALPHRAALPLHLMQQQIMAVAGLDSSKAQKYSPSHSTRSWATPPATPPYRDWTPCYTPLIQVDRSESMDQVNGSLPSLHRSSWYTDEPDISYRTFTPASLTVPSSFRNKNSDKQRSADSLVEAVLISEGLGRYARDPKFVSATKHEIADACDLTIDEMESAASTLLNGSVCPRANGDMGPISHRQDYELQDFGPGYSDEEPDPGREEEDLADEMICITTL

For `COC(=O)C1=C(C)N=C(C)/C(=C(/O)OC)C1c1ccccc1OCc1c(C(N)=O)no[n+]1[O-]` (centres undefined), the IC50 – broadly, the concentration that gives 50% inhibition – in assay [1] is 780 nM. Also, the Ki (in general, the equilibrium dissociation constant of an inhibitor or competing ligand from its target) in assay [2] came to 350 nM. For the same compound, the Nitric oxide in assay [3] was found to be 12.3%. Also, a half-maximal effect in assay [4] (EC50) was put at 560 nM. Further, the “EC50 iGC” value in assay [5] worked out at 640 nM.

Regarding `COC(=O)C1=C(C)N=C(C)/C(=C(/O)OC)C1c1ccccc1OCc1no[n+]([O-])c1C#N` (centres undefined), the IC50 in assay [1] amounted to 27 nM. The Ki in assay [2] turned out to be 21 nM. Moreover, the Nitric oxide in assay [3] is on record as 40.8%. Besides, the EC50 (usually the concentration needed to bring the measured effect to its halfway point) in assay [4] is 4.4 nM. In addition, the “EC50 iGC” value in assay [5] is given as 22 nM.

Consider `COC(=O)C1=C(C)N=C(C)/C(=C(/O)OC)C1c1ccccc1OCCO[N+](=O)[O-]` (centres undefined), for which the IC50 in assay [1] was 85 nM. In addition, the Ki in assay [2] is 38 nM. The same compound showed a Nitric oxide in assay [3] of less than 0.5%. Further, in assay [4], a half-maximal effect (EC50) was put at 56 nM. In addition, the “EC50 iGC” value in assay [5] is on record as 54 nM.

Regarding `COC(=O)C1=C(C)N=C(C)/C(=C(/O)OC)C1c1cccc(OCc2c(C(N)=O)no[n+]2[O-])c1` (centres undefined), the IC50 in assay [1] was determined as 3600 nM. Moreover, the Ki in assay [2] was 1600 nM. In assay [3], the Nitric oxide was found to be 7.6%. In addition, the response in assay [4] was half-maximal at 1200 nM (EC50). For the same compound, in assay [5], the “EC50 iGC” value came out at 3700 nM.

As for `COC(=O)C1=C(C)N=C(C)/C(=C(/O)OC)C1c1ccccc1OCc1nonc1C(N)=O` (centres undefined), in assay [1], the concentration for half-maximal inhibition (IC50) is 880 nM. Besides, in assay [2], the Ki stood at 400 nM. This compound also displayed a concentration for a half-maximal effect (EC50) in assay [4] of 970 nM. Besides, the “EC50 iGC” value in assay [5] is given as 910 nM.

On to `COC(=O)C1=C(C)N=C(C)/C(=C(/O)OC)C1c1ccccc1OCc1no[n+]([O-])c1C(N)=O` (centres undefined), for which the IC50 in assay [1] was found to be 1500 nM. The Ki in assay [2] came to 670 nM. Moreover, the Nitric oxide in assay [3] came to 13%. Also, a half-maximal effect in assay [4] (EC50) was put at 550 nM. Besides, in assay [5], the “EC50 iGC” value was determined as 940 nM.

For the compound `COC(=O)C1=C(C)N=C(C)/C(=C(/O)OC)C1c1cccc(OCc2c(C)no[n+]2[O-])c1` (centres undefined), in assay [1], the IC50 amounted to 610 nM. Also, in assay [2], the inhibition constant Ki was 280 nM. For the same compound, the Nitric oxide in assay [3] is on record as less than 0.5%. The compound further yielded an EC50 in assay [4] of 400 nM. Moreover, the “EC50 iGC” value in assay [5] was 400 nM.

Take `COC(=O)C1=C(C)N=C(C)/C(=C(/O)OC)C1c1cccc(OCc2no[n+]([O-])c2C)c1` (centres undefined): the IC50 in assay [1] is 820 nM. In addition, the Ki in assay [2] was determined as 370 nM. The compound also had a Nitric oxide in assay [3] of less than 0.5%. The response in assay [4] was half-maximal at 500 nM (EC50). Further, in assay [5], the “EC50 iGC” value is 540 nM.

Turning to `COC(=O)C1=C(C)N=C(C)/C(=C(/O)OC)C1c1cccc(OCc2nonc2C(N)=O)c1` (centres undefined), the IC50 in assay [1] was 5100 nM. In addition, the Ki in assay [2] amounted to 2300 nM. The EC50 in assay [4] came out at 3500 nM. For the same compound, in assay [5], the “EC50 iGC” value is 3300 nM.

Take `COC(=O)C1=C(C)N=C(C)/C(=C(/O)OC)C1c1ccccc1OCc1nonc1C#N` (centres undefined): the IC50 in assay [1] is 10 nM. In addition, in assay [2], the Ki stood at 4.7 nM. The same compound showed an EC50 in assay [4] of 6.6 nM. The “EC50 iGC” value in assay [5] turned out to be 6.6 nM.

`COC(=O)C1=C(C)N=C(C)/C(=C(/O)OC)C1c1ccccc1OCc1nonc1C` (centres undefined): the IC50 in assay [1] came to 59 nM. Besides, the Ki in assay [2] was found to be 27 nM. In assay [4], this compound came in with an EC50 of 41 nM. In addition, the “EC50 iGC” value in assay [5] came to 46 nM.

In the case of `COC(=O)C1=C(C)N=C(C)/C(=C(/O)OC)C1c1cccc(OCc2no[n+]([O-])c2C(N)=O)c1` (centres undefined), the IC50 in assay [1] was determined as 2000 nM. Further, the inhibition constant Ki in assay [2] amounted to 920 nM. For the same compound, the Nitric oxide in assay [3] amounted to 6%. Further, in assay [4], the EC50 stood at 710 nM. Further, in assay [5], the “EC50 iGC” value came out at 1500 nM.

Take `COC(=O)C1=C(C)N=C(C)/C(=C(/O)OC)C1c1ccccc1OCc1c(C#N)no[n+]1[O-]` (centres undefined): the half-maximal inhibitory concentration (IC50) in assay [1] amounted to 67 nM. Also, the Ki in assay [2] was 30 nM. In addition, the Nitric oxide in assay [3] was found to be 24%. The response in assay [4] was half-maximal at 9.4 nM (EC50). For the same compound, the “EC50 iGC” value in assay [5] is listed as 50 nM.

For `COC(=O)C1=C(C)N=C(C)/C(=C(/O)OC)C1c1ccccc1OCc1c(C)no[n+]1[O-]` (centres undefined), the concentration for half-maximal inhibition (IC50) in assay [1] is 72 nM. Besides, in assay [2], the Ki was 32 nM. In assay [3], the Nitric oxide is on record as 1.8%. The 50% effective concentration (EC50) in assay [4] was 78 nM. In addition, the “EC50 iGC” value in assay [5] is listed as 76 nM.

With `COC(=O)C1=C(C)N=C(C)/C(=C(/O)OC)C1c1cccc(OCc2nonc2C#N)c1` (centres undefined), the 50% inhibitory concentration (IC50) in assay [1] turned out to be 590 nM. Further, the Ki in assay [2] was found to be 270 nM. A half-maximal effect in assay [4] (EC50) was put at 310 nM. Moreover, in assay [5], the “EC50 iGC” value amounted to 300 nM.

As for `COC(=O)C1=C(C)N=C(C)/C(=C(/O)OC)C1c1cccc(OCc2nonc2C)c1` (centres undefined), the IC50 in assay [1] was found to be 720 nM. Further, the Ki in assay [2] was found to be 320 nM. Moreover, the EC50 in assay [4] amounted to 640 nM. The “EC50 iGC” value in assay [5] is 620 nM.

With `COC(=O)C1=C(C)N=C(C)/C(=C(/O)OC)C1c1cccc(OCCO[N+](=O)[O-])c1` (centres undefined), the IC50 in assay [1] came out at 970 nM. Also, the Ki in assay [2] turned out to be 440 nM. The Nitric oxide in assay [3] was less than 0.5%. In assay [4], the midpoint of the response, the EC50, lay at 750 nM. For the same compound, the “EC50 iGC” value in assay [5] is 750 nM.

For the compound `COC(=O)C1=C(C)N=C(C)/C(=C(/O)OC)C1c1cccc(OCc2c(C#N)no[n+]2[O-])c1` (centres undefined), the IC50 in assay [1] was 500 nM. Also, in assay [2], the Ki is 220 nM. The Nitric oxide in assay [3] worked out at 31.5%. The concentration giving a half-maximal response (EC50) in assay [4] was determined as 11 nM.

On to `COC(=O)C1=C(C)N=C(C)/C(=C(/O)OC)C1c1cccc(OCc2no[n+]([O-])c2C#N)c1` (centres undefined), for which the IC50 in assay [1] was determined as 500 nM. Further, in assay [2], the Ki came out at 230 nM. Moreover, in assay [3], the Nitric oxide stood at 43.8%. This compound also registered an EC50 in assay [4] of 3.3 nM.

Consider `COC(=O)C1=C(C)N=C(C)/C(=C(/O)OC)C1c1ccccc1OCc1no[n+]([O-])c1C` (centres undefined), for which the half-maximal inhibitory concentration (IC50) in assay [1] amounted to 40 nM. The Ki in assay [2] stood at 18 nM. The Nitric oxide in assay [3] was 0.9%. The compound further came in with an EC50 in assay [4] of 43 nM. The “EC50 iGC” value in assay [5] stood at 46 nM.

`COC(=O)C1=C(C)NC(C)=C(C(=O)OC)C1c1ccccc1[N+](=O)[O-]` [NIFEDIPINE] returned an EC50 in assay [4] of 3.2 nM. The “EC50 iGC” value in assay [5] is listed as 3.4 nM.

The record behind these values is ChEMBL document CHEMBL1131446, “New 1,4-dihydropyridines conjugated to furoxanyl moieties, endowed with both nitric oxide-like and calcium channel antagonist vasodilator activities” (J Med Chem, 1998).
